According to ChEMBL document CHEMBL4304743, “Discovery of ( E)- N1-(3-Fluorophenyl)- N3-(3-(2-(pyridin-2-yl)vinyl)-1 H-indazol-6-yl)malonamide (CHMFL-KIT-033) as a Novel c-KIT T670I Mutant Selective Kinase Inhibitor for Gastrointestinal Stromal Tumors (GISTs)” (J Med Chem, 2019):
Calls of active or inactive are those of the source. The calls are words filed in the database; no cut-off is given here.

Tests used:
[1] = AUC (0 to infinity) in mouse at 1 mg/kg, iv measured after 2 to 720 mins by LC-tandem mass spectrometry analysis; format: ADME, organism-based; set-up: dose 1 mg/kg, time infinity, route intravenous; settings: in vivo
In short: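 Mice dosed 1 mg/kg i.v. or 10 mg/kg p.o.; plasma drug levels by LC-MS/MS, parameters by noncompartmental analysis; values not from triplicate testing.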

GISTT1 [2] = experiment: Induction of apoptosis in human GISTT1 cells harboring c-KIT 560 to 578 deletion/T670I double mutant assessed as increase in cleaved PARP level after 24 hrs by Western blot analysis; format: functional, cell-based
In short: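 GIST-T1-T670I cells grown in DMEM with 10% FBS, exposed to serially diluted compound for 24 h. Apoptosis read by Western blot with PARP and GAPDH antibodies.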

[3] = test system: Mast/stem cell growth factor receptor Kit (Homo sapiens), P10721 [UNDEFINED MUTATION]; experiment: Inhibition of c-KIT 560 to 578 deletion/T670I double mutant in human GISTT1 cells assessed as reduction in c-KIT autophosphorylation at Y703 residue at 0.1 uM to 3 uM after 1 hr by Western blot analysis; format: cell-based
In short: (§1)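 Serial compound dilutions applied for 1 h to GIST-T1, GIST-T1-T670I (CRISPR/Cas9 T670I knock-in, clone confirmed by Sanger sequencing) or GIST-5R cells in DMEM with 10% FBS. Cells then lysed and phospho-proteins detected by standard Western blotting.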

[4] = Oral bioavailability in Sprague-Dawley rat at 10 mg/kg measured after 5 to 720 mins by LC-tandem mass spectrometry analysis; format: ADME, organism-based; settings: in vivo
In short: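 Male Sprague–Dawley rats (190-210 g), fasted 12 h, given 1 mg/kg i.v. or 10 mg/kg p.o. in DMSO/5% glucose water (1:9). Blood sampled at 2–720 min (i.v.) or 5–720 min (p.o.). Plasma proteins precipitated with methanol using caffeine internal standard, then LC-MS/MS. Noncompartmental analysis; F = AUC0-∞ ratio corrected for dose; triplicate ±SD.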

GISTT1 [5] = experiment: Induction of cell cycle arrest in human GISTT1 cells harboring c-KIT 560 to 578 deletion mutant after 24 hrs; format: functional, cell-based
[6] = Apparent volume of distribution in Sprague-Dawley rat at 10 mg/kg, po measured after 5 to 720 mins by LC-tandem mass spectrometry analysis; format: ADME, organism-based; settings: in vivo
In short: (§2)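 Male Sprague-Dawley rats (190-210 g), fasted 12 h, randomized into two groups: 1 mg/kg i.v. or 10 mg/kg p.o., both formulated in 10% DMSO/90% of 5% glucose water. Blood sampled at 2-720 min (i.v.) or 5-720 min (p.o.). Plasma protein-precipitated with methanol, caffeine internal standard, LC-MS/MS. Noncompartmental analysis; triplicate, ±SD.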

[7] = test system: Mast/stem cell growth factor receptor Kit (Homo sapiens), P10721 [UNDEFINED MUTATION]; experiment: Inhibition of c-KIT 560 to 578 deletion mutant in human GISTT1 cells assessed as reduction in STAT3 phosphorylation at 0.1 uM to 3 uM after 1 hr by Western blot analysis; format: cell-based; in short: as §1
[8] = AUC (0 to t) in Sprague-Dawley rat at 1 mg/kg, iv measured after 2 to 720 mins by LC-tandem mass spectrometry analysis; format: ADME, organism-based; settings: in vivo; in short: as §2
[9] = Selectivity ratio, ratio of inhibition of wild type TEL fused c-KIT (unknown origin) transfected in mouse BAF3 cells assessed as growth inhibition to inhibition of TEL fused c-KIT T670I mutant (unknown origin) transfected in mouse BAF3 cells assessed as growth inhibition; set-up: species or system Homo sapiens
In short: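 IL-3 independent BaF3 cells stably expressing tel-c-KIT wt or tel-c-KIT T670I, grown in RPMI 1640 with 10% FBS, 2% L-glutamine, 37 °C, 5% CO2. Suspension cells at 1.5 to 5 × 10^4 cells/mL mixed with serial compound dilutions and incubated 72 h. Viability read by CCK-8 absorbance at 450 nm, normalized to DMSO; GI50 from curve fit. Selectivity is wt GI50 over T670I GI50.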

[10] = target: Mast/stem cell growth factor receptor Kit (Homo sapiens, UniProt P10721, T670I); experiment: Inhibition of TEL fused wild type c-KIT T670I mutant (unknown origin) transfected in mouse BaF3 cells assessed as reduction in phosphorylation at Y719 residue after 2 hrs by Western blot analysis; format: cell-based
[11] = AUC (0 to infinity) in Sprague-Dawley rat at 10 mg/kg, po measured after 5 to 720 mins by LC-tandem mass spectrometry analysis; format: ADME, organism-based; set-up: dose 10 mg/kg, route oral, time infinity; settings: in vivo; in short: as §2
[12] = test system: Mast/stem cell growth factor receptor Kit (Homo sapiens), P10721 [V559G]; experiment: Inhibition of TEL fused c-KIT V559G mutant (unknown origin) transfected in mouse BAF3 cells assessed as growth inhibition after 72 hrs by CCK8 assay; format: cell-based
In short: (§3)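 Tel-c-KIT-transformed BaF3 lines (IL-3 independent) kept in RPMI 1640 with 10% FBS, 2% L-glutamine and pen/strep. Cells at 1.5 to 5 × 10^4 cells/mL mixed with graded compound and incubated 72 h at 37 °C, 5% CO2. Viability by CCK-8 absorbance at 450 nm, normalized to DMSO. GI50 from dose–response fit.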

[13] = Antitumor activity against human GIST5R cells xenografted in nude mouse assessed as tumor weight at 100 mg/kg, po administered […] via gavage for 28 days (reference value: 0.59g); format: functional
In short: (§4)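 Female nu/nu mice (5 weeks old) given subcutaneous right-flank GIST-5R cells in Matrigel. Dosing began at tumors of 200-400 mm3; randomized, 4 mice per group. Daily oral dosing (QD) at 25, 50 or 100 mg/kg in 0.5% methylcellulose/0.4% Tween80, or vehicle alone, for 28 days. Body weight and tumor volume, (W²×L)/2, measured daily; mean±SEM.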

[14] = target: T1, Mast/stem cell growth factor receptor Kit (Homo sapiens, UniProt P10721); experiment: Inhibition of wild type c-KIT phosphorylation at Y823 residue in human COLO320DM cells after 2 hrs by Western blot analysis; format: cell-based
[15] = test system: Mast/stem cell growth factor receptor Kit (Homo sapiens), P10721 [V654A]; experiment: Inhibition of TEL fused c-KIT V654A mutant (unknown origin) transfected in mouse BAF3 cells assessed as growth inhibition after 72 hrs by CCK8 assay; format: cell-based; in short: as §3
[16] = target: Serine/threonine-protein kinase Nek1 (Homo sapiens, UniProt Q96PY6); experiment: Inhibition of wild-type human partial length NEK1 (M1 to K278 residues) expressed in bacterial expression system after 1 hr by Z-LYTE assay
[17] = test system: Mast/stem cell growth factor receptor Kit (Homo sapiens), P10721 [L576P]; experiment: Binding affinity to human partial length c-KIT L576P mutant (Y545 to D952 residues) expressed in bacterial expression system assessed as enzyme remaining activity at 1 uM by Kinomescan method relative to control
In short: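 KINOMEscan binding profile (DiscoverX) run at 1 μM against a panel of 468 kinases and mutants. Read-out is percent of control (%Ctrl) remaining bound.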

[18] = Antitumor activity against human GIST5R cells xenografted in nude mouse assessed as tumor growth inhibition at 100 mg/kg, po administered […] via gavage for 28 days relative to control; format: functional; settings: 672 h, read-out: TGI; in short: as §4
[19] = target: T1, Mast/stem cell growth factor receptor Kit; experiment: Inhibition of TEL fused wild type c-KIT (unknown origin) transfected in mouse BaF3 cells assessed as reduction in phosphorylation at Y823 residue after 2 hrs by Western blot analysis; format: cell-based

Mast/stem cell growth factor receptor Kit (Homo sapiens), P10721 [UNDEFINED MUTATION], sequence (P10721 whole entry, looked up, stated change not applied): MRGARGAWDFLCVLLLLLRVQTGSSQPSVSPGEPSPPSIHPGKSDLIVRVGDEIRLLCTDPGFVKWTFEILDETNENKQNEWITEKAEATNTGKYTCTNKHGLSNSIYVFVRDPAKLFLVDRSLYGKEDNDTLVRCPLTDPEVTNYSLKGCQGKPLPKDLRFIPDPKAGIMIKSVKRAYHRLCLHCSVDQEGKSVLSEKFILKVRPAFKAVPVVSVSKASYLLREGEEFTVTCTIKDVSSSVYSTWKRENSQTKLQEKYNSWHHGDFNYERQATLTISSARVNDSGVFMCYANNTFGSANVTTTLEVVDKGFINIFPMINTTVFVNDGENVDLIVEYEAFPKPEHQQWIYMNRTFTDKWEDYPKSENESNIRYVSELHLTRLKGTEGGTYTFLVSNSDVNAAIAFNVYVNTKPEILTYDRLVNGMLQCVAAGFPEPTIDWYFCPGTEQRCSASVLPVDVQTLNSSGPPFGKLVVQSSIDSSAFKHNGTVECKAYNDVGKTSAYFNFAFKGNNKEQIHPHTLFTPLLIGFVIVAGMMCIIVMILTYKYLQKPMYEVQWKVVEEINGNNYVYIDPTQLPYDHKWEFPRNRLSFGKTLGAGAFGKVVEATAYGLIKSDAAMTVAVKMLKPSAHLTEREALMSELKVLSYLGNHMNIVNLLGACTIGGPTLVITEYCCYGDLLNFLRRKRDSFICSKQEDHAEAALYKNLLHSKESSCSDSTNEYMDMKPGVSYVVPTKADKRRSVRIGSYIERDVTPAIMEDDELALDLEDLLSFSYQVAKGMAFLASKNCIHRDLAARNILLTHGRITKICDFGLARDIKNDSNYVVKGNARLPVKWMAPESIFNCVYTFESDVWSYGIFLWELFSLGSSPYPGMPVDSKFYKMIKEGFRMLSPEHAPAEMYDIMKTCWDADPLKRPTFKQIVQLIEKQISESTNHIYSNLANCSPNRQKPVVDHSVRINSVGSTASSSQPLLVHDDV
T1 sequence (P10721 whole entry, the tested form may be a part): as the sequence (P10721 whole entry, looked up, stated change not applied) above
Serine/threonine-protein kinase Nek1, sequence (Q96PY6 whole entry, the tested form may be a part): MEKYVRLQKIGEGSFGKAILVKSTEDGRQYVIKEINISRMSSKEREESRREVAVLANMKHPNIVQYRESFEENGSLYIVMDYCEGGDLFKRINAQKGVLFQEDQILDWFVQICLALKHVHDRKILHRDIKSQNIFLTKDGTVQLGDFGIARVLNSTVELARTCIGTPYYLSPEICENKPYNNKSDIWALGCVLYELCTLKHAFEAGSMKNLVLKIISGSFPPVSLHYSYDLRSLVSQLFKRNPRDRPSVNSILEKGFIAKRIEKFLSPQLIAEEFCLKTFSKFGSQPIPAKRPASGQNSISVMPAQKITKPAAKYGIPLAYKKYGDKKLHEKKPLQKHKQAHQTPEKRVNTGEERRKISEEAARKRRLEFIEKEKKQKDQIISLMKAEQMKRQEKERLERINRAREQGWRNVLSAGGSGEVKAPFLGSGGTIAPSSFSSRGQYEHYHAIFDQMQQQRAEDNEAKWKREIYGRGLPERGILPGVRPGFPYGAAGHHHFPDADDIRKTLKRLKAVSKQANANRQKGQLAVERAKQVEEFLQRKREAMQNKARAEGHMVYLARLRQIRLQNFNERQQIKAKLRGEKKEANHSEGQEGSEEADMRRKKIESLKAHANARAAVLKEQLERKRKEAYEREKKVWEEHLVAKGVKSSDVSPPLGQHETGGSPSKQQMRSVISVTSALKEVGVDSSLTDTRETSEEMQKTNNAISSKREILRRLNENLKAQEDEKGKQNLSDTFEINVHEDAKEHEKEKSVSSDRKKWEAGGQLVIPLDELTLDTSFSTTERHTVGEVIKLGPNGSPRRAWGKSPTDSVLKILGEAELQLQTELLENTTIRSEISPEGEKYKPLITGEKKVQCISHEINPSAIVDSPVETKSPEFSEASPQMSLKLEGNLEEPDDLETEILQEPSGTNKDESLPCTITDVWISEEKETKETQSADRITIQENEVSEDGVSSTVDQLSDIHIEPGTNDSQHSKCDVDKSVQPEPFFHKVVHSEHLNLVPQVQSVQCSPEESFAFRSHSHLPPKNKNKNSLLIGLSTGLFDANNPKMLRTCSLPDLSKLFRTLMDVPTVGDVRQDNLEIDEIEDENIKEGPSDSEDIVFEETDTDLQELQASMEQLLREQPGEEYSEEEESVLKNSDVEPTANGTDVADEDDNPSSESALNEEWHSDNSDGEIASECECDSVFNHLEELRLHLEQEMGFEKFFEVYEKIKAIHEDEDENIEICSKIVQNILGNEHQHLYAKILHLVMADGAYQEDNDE
Mast/stem cell growth factor receptor Kit (Homo sapiens), P10721 [V559G], sequence (P10721 whole entry V559G, the tested form may be a part): as the sequence (P10721 whole entry, looked up, stated change not applied) above, with V559G counted along it
Mast/stem cell growth factor receptor Kit (Homo sapiens), P10721 [L576P], sequence (P10721 whole entry L576P, the tested form may be a part): as the sequence (P10721 whole entry, looked up, stated change not applied) above, with L576P counted along it
Mast/stem cell growth factor receptor Kit (Homo sapiens, UniProt P10721, T670I), sequence (P10721 26-976 T670I limits assumed): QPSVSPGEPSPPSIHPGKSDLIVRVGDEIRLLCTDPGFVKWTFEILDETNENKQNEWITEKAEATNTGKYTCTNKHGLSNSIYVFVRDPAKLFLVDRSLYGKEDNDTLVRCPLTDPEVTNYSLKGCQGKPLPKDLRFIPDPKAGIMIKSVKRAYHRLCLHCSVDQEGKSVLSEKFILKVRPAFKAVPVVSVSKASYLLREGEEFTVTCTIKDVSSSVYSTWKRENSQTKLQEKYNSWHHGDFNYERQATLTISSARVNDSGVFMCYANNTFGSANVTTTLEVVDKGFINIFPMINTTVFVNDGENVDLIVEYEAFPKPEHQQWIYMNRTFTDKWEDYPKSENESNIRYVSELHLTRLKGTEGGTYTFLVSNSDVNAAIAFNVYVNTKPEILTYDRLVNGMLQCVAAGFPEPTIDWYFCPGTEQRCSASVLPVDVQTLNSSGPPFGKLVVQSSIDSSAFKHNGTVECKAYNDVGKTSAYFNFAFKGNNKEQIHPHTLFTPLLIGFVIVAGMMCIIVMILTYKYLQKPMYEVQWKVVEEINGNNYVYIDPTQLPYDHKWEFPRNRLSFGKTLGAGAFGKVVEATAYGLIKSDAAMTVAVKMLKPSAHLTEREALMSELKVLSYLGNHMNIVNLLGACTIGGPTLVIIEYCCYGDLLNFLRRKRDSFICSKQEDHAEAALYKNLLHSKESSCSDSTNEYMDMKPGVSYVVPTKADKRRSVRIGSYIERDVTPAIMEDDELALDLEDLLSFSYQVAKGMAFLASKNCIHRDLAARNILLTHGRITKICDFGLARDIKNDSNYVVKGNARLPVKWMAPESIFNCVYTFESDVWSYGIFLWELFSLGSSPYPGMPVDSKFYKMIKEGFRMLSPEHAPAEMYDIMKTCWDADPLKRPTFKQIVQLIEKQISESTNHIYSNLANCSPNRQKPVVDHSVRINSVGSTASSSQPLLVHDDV
Mast/stem cell growth factor receptor Kit (Homo sapiens), P10721 [V654A], sequence (P10721 whole entry V654A, the tested form may be a part): as the sequence (P10721 whole entry, looked up, stated change not applied) above, with V654A counted along it

Compound: O=C(CC(=O)Nc1ccc2c(/C=C/c3ccccn3)n[nH]c2c1)Nc1cccc(F)c1
- AUC(0-inf) [1]: 901 ng·h/mL
- Activity (GISTT1 [2]): Dose-dependent effect
- inhibition [3]: Active
- bioavailability [4]: 27.5%
- Activity (GISTT1 [5]): Dose-dependent effect
- Vz [6]: 86.8 L/kg
- inhibition [7]: inactive
- AUC(0-t) [8]: 259 ng·h/mL
- RatioGI50 [9]: 26
- EC50 [10]: 750 nM
- AUC(0-inf) [11]: 809 ng·h/mL
- GI50 [12]: 26 nM
- Activity [13]: 0.1 g
- EC50 [14]: 2050 nM
- GI50 [15]: 525 nM
- IC50 [16]: > 10000 nM
- Activity [17]: < 1%
- inhibition in vivo at 100 mg/kg [18]: 83%
- EC50 [19]: > 1000 nM
